According to ChEMBL document CHEMBL1158369, “Hansch analysis of substituted benzoic acid benzylidene/furan-2-yl-methylene hydrazides as antimicrobial agents” (Eur J Med Chem, 2009):

What was measured:
Escherichia coli = test: Antibacterial activity against Escherichia coli after 24 hrs by tube dilution method; assay type: functional
Procedure, shortened: (§1)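 Twofold serial dilutions of test and standard compounds in double strength nutrient broth (I.P.); tubes incubated at 37 °C for 24 h. Growth judged visually; MIC taken as lowest concentration with no visible turbidity.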

Aspergillus niger = test: Antifungal activity against Aspergillus niger after 7 days by tube dilution method; assay type: functional
Procedure, shortened: (§2)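 Twofold serial dilutions of test and standard compounds in Sabouraud dextrose broth (I.P.); C. albicans incubated 37 °C for 48 h, A. niger 25 °C for 7 d. Growth read visually; MIC is lowest concentration without visible growth.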

Staphylococcus aureus = test: Antibacterial activity against Staphylococcus aureus after 24 hrs by tube dilution method; assay type: functional; procedure, shortened: as §1
Bacillus subtilis = test: Antibacterial activity against Bacillus subtilis after 24 hrs by tube dilution method; assay type: functional; procedure, shortened: as §1
Candida albicans = test: Antifungal activity against Candida albicans after 48 hrs by tube dilution method; assay type: functional; procedure, shortened: as §2
[1] = Lipophilicity, log P of the compound; assay type: physicochemical; conditions: octanol/water

COc1ccc(C(=O)N/N=C/c2cccc([N+](=O)[O-])c2)cc1OC
-logMIC (Escherichia coli): 2.63
-logMIC (Aspergillus niger): 1.72
-logMIC (Staphylococcus aureus): 2.05
-logMIC (Bacillus subtilis): 2.33
-logMIC (Candida albicans): 1.66
logP [1]: 2.87

COc1ccc(/C=N/NC(=O)c2ccc(OC)c(OC)c2)cc1
-logMIC (Escherichia coli): 2.58
-logMIC (Aspergillus niger): 1.68
-logMIC (Staphylococcus aureus): 2.17
-logMIC (Bacillus subtilis): 2.58
-logMIC (Candida albicans): 1.68
logP [1]: 3.39

COc1ccc(/C=N/NC(=O)c2ccc(N)cc2)cc1
-logMIC (Escherichia coli): 2.54
-logMIC (Aspergillus niger): 1.8
-logMIC (Staphylococcus aureus): 1.63
-logMIC (Bacillus subtilis): 2.24
-logMIC (Candida albicans): 1.63
logP [1]: 2.39

COc1ccc(/C=N/NC(=O)c2ccc([N+](=O)[O-])cc2)cc1
-logMIC (Escherichia coli): 2.56
-logMIC (Aspergillus niger): 1.98
-logMIC (Staphylococcus aureus): 1.68
-logMIC (Bacillus subtilis): 2.25
-logMIC (Candida albicans): 1.62
logP [1]: 3.13

Cc1ccc(C(=O)N/N=C/c2ccco2)cc1
logP [1]: 2.84

COc1ccc(/C=N/NC(=O)c2cc([N+](=O)[O-])cc([N+](=O)[O-])c2)cc1OC
-logMIC (Escherichia coli): 2.68
-logMIC (Aspergillus niger): 2.08
-logMIC (Staphylococcus aureus): 2.38
-logMIC (Bacillus subtilis): 2.51
-logMIC (Candida albicans): 1.78
logP [1]: 2.83

COc1ccc(/C=N/NC(=O)c2ccc(Cl)cc2)cc1OC
-logMIC (Escherichia coli): 2.61
-logMIC (Aspergillus niger): 2.01
-logMIC (Staphylococcus aureus): 2.61
-logMIC (Bacillus subtilis): 2.61
-logMIC (Candida albicans): 1.71
logP [1]: 3.44

Cc1ccc(C(=O)N/N=C/c2cccc([N+](=O)[O-])c2)cc1
-logMIC (Escherichia coli): 2.47
-logMIC (Aspergillus niger): 1.85
-logMIC (Staphylococcus aureus): 2.14
-logMIC (Bacillus subtilis): 2.4
-logMIC (Candida albicans): 1.59
logP [1]: 3.85

O=C(N/N=C/c1cccc([N+](=O)[O-])c1)c1ccc([N+](=O)[O-])cc1
-logMIC (Escherichia coli): 2.61
-logMIC (Aspergillus niger): 1.7
-logMIC (Staphylococcus aureus): 1.99
-logMIC (Bacillus subtilis): 2.09
-logMIC (Candida albicans): 1.7
logP [1]: 3.33

COc1ccc(/C=N/NC(=O)c2ccc(C)cc2)cc1
-logMIC (Escherichia coli): 2.54
-logMIC (Aspergillus niger): 1.88
-logMIC (Staphylococcus aureus): 2.24
-logMIC (Bacillus subtilis): 2.32
-logMIC (Candida albicans): 1.63
logP [1]: 3.64

COc1ccc(/C=N/NC(=O)c2ccc(N)cc2)cc1OC
-logMIC (Escherichia coli): 2.49
-logMIC (Aspergillus niger): 1.9
-logMIC (Staphylococcus aureus): 1.94
-logMIC (Bacillus subtilis): 2.29
-logMIC (Candida albicans): 1.68
logP [1]: 2.14

O=C(N/N=C/c1cccc([N+](=O)[O-])c1)c1cc([N+](=O)[O-])ccc1Cl
-logMIC (Escherichia coli): 2.65
-logMIC (Aspergillus niger): 1.59
-logMIC (Staphylococcus aureus): 2.65
-logMIC (Bacillus subtilis): 2.65
-logMIC (Candida albicans): 1.75
logP [1]: 3.85

O=C(N/N=C/c1cccc([N+](=O)[O-])c1)c1cccc([N+](=O)[O-])c1
-logMIC (Escherichia coli): 2.61
-logMIC (Aspergillus niger): 1.7
-logMIC (Staphylococcus aureus): 1.99
-logMIC (Bacillus subtilis): 2.3
-logMIC (Candida albicans): 1.7
logP [1]: 3.33

COc1ccc(/C=N/NC(=O)c2ccc(OC)c(OC)c2)cc1OC
-logMIC (Escherichia coli): 2.64
-logMIC (Aspergillus niger): 2.04
-logMIC (Staphylococcus aureus): 2.07
-logMIC (Bacillus subtilis): 2.34
-logMIC (Candida albicans): 1.74
logP [1]: 2.42

Nc1ccc(C(=O)N/N=C/c2cccc([N+](=O)[O-])c2)cc1
-logMIC (Escherichia coli): 2.56
-logMIC (Aspergillus niger): 1.8
-logMIC (Staphylococcus aureus): 1.98
-logMIC (Bacillus subtilis): 2.29
-logMIC (Candida albicans): 1.66
logP [1]: 2.6

COc1ccc(/C=N/NC(=O)c2ccccc2Br)cc1OC
-logMIC (Escherichia coli): 2.63
-logMIC (Aspergillus niger): 2.06
-logMIC (Staphylococcus aureus): 2.52
-logMIC (Bacillus subtilis): 2.35
-logMIC (Candida albicans): 1.76
logP [1]: 3.71

COc1ccc(/C=N/NC(=O)c2cc([N+](=O)[O-])ccc2Cl)cc1OC
-logMIC (Escherichia coli): 2.67
-logMIC (Aspergillus niger): 1.95
-logMIC (Staphylococcus aureus): 2.67
-logMIC (Bacillus subtilis): 2.62
-logMIC (Candida albicans): 1.76
logP [1]: 3.39

O=C(N/N=C/c1cccc([N+](=O)[O-])c1)c1ccccc1Br
-logMIC (Escherichia coli): 2.49
-logMIC (Aspergillus niger): 1.75
-logMIC (Staphylococcus aureus): 2.35
-logMIC (Bacillus subtilis): 2.65
-logMIC (Candida albicans): 1.75
logP [1]: 4.17

COc1ccc(/C=N/NC(=O)c2cc([N+](=O)[O-])cc([N+](=O)[O-])c2)cc1
-logMIC (Escherichia coli): 2.64
-logMIC (Aspergillus niger): 1.8
-logMIC (Staphylococcus aureus): 2.2
-logMIC (Bacillus subtilis): 2.42
-logMIC (Candida albicans): 1.74
logP [1]: 3.08

COc1ccc(C(=O)N/N=C/c2ccco2)cc1OC
-logMIC (Escherichia coli): 2.3
-logMIC (Aspergillus niger): 1.87
-logMIC (Staphylococcus aureus): 1.61
-logMIC (Bacillus subtilis): 1.98
-logMIC (Candida albicans): 1.64
logP [1]: 1.87

COc1ccc(/C=N/NC(=O)c2ccc(C)cc2)cc1OC
-logMIC (Escherichia coli): 2.58
-logMIC (Aspergillus niger): 1.75
-logMIC (Staphylococcus aureus): 2.17
-logMIC (Bacillus subtilis): 2.58
-logMIC (Candida albicans): 1.68
logP [1]: 3.39

O=C(N/N=C/c1cccc([N+](=O)[O-])c1)c1ccc(Cl)cc1
-logMIC (Escherichia coli): 2.59
-logMIC (Aspergillus niger): 1.69
-logMIC (Staphylococcus aureus): 2.59
-logMIC (Bacillus subtilis): 2.59
-logMIC (Candida albicans): 1.69
logP [1]: 3.9

O=C(N/N=C/c1ccco1)c1cc([N+](=O)[O-])cc([N+](=O)[O-])c1
-logMIC (Escherichia coli): 2.47
-logMIC (Aspergillus niger): 1.69
-logMIC (Staphylococcus aureus): 1.99
-logMIC (Bacillus subtilis): 2.29
-logMIC (Candida albicans): 1.69
logP [1]: 2.28

COc1ccc(/C=N/NC(=O)c2cccc([N+](=O)[O-])c2)cc1OC
-logMIC (Escherichia coli): 2.63
-logMIC (Aspergillus niger): 1.75
-logMIC (Staphylococcus aureus): 2.05
-logMIC (Bacillus subtilis): 2.28
-logMIC (Candida albicans): 1.64
logP [1]: 2.87

COc1ccc(/C=N/NC(=O)c2ccc([N+](=O)[O-])cc2)cc1OC
-logMIC (Escherichia coli): 2.63
-logMIC (Aspergillus niger): 1.75
-logMIC (Staphylococcus aureus): 1.99
-logMIC (Bacillus subtilis): 2.34
-logMIC (Candida albicans): 1.72
logP [1]: 2.87

OC(Cn1cncn1)(Cn1cncn1)c1ccc(F)cc1F [FLUCONAZOLE]
-logMIC (Aspergillus niger): 2.64
-logMIC (Candida albicans): 2.64

CCn1cc(C(=O)O)c(=O)c2cc(F)c(N3CCNCC3)cc21 [NORFLOXACIN]
-logMIC (Escherichia coli): 2.61
-logMIC (Staphylococcus aureus): 2.61
-logMIC (Bacillus subtilis): 2.61
